Compound activity deposited in PubChem by The Scripps Research Institute Molecular Screening Center.
ABHD4 inh – inhibitors of mouse ABHD4; Q8VD66; purified mABHD4, FP-Rh probe fluorescence polarization; inhibition, % at 8.92 µM; 370,000 tested, 0.54% active; AID 720543;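 active = inhibition exceeding the mean over every tested compound plus 3 SD, cut at about 30% in these data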
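Assay system: mouse ABHD4 enzyme, wild type / Also added: fluorescent activity-based probe FP-Rh / Doses: single nominal dose of 8.92 µM, 0.89% DMSO final / Timing: 45 min compound pre-incubation plus 60 min probe step, 25 °C / Signal: FP readout, ex 525 nm / em 598 nm / Control set: S159A mutant/DMSO as 100%, compound-well median as 0%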
PAFAH1B3 inh – PAFAH1B3 (human) inhibition; recombinant PAFAH1B3, FP-rhodamine probe, fluorescence polarization; inhibition, % at 3.39 µM; 340,000 tested, 0.28% active;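 active = inhibition above the screen-wide average of all tested compounds plus 3 SD, cut at about 25% in these data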
Target sequence (Q15102 whole entry, looked up): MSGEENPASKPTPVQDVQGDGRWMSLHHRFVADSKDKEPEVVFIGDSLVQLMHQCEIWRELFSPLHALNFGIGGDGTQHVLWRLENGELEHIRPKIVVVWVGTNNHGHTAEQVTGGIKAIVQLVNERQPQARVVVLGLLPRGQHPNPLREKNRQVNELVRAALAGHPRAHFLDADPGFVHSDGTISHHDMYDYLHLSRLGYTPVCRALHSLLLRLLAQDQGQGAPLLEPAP
PAFAH2 FP inh – inhibitors of human PAFAH2; Q99487; recombinant PAFAH2, FP-rhodamine activity probe, fluorescence polarization; inhibition, % at 3.39 µM; 340,000 tested, 0.99% active;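 active = inhibition above the mean over all tested compounds plus 3 SD, cut at about 30% in these data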;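 also: inhibitors block probe labeling of enzyme so polarization drops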
pPAFAH FP inh – pPAFAH (human) enzyme inhibition; Q13093; 330,000 tested, 1.5% active; recombinant pPAFAH, FP-rhodamine probe fluorescence polarization; inhibition, % at 3.39 µM; AID 463082;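 active = inhibition above the mean inhibition across the screen plus 3 SD, cut at about 25% in these data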;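 also: inhibitors block binding of the rhodamine activity-based probe so polarization drops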
HTRA1 inh – inhibitors of human serine peptidase HTRA1 | Q92743 | 340,000 tested, 0.5% active | inhibition, % at 5.96 µM | recombinant HTRA1, FP-rhodamine activity-based probe, fluorescence polarization | AID 504803; in the data active = inhibition above about 36%
PAFAH1B2 inh – blocks human PAF acetylhydrolase 1b catalytic subunit 2. recombinant PAFAH1B2, FP-rhodamine activity probe, fluorescence polarization. inhibition, % at 3.39 µM. 340,000 tested, 1.2% active;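 active = inhibition above the mean of all tested compounds plus 3 SD, cut at about 24% in these data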
Target sequence (P68402 whole entry, looked up): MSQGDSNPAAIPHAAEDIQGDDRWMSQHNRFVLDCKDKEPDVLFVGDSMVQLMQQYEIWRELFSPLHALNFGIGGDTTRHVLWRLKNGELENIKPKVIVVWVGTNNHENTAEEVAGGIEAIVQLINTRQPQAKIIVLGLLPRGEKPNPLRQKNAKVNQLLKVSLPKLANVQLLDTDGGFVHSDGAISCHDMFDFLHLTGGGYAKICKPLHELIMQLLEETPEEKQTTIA
Numbers stand for hits; . = inactive; / = no result shown. The list is not random: actives were taken first. Their share in the collection is about 2.8%.

SMILES	ABHD4 inh	PAFAH1B3 inh	PAFAH2 FP inh	pPAFAH FP inh	HTRA1 inh	PAFAH1B2 inh
CC(=O)c1cccc(NC(=O)NCCc2ccc(Cl)cc2)c1	.	.	.	.	.	27
Cc1ccccc1NC(=O)c1ccco1	.	.	.	.	.	.
CC(=O)Nc1ccc(NC(=O)c2ccc(NS(=O)(=O)c3cc(C(C)(C)C)ccc3C)cc2)cc1	.	.	.	.	.	.
CC(=O)N1[C@H](CO)[C@@H](c2ccccc2)[C@@H]1CN(C(=O)c1ccc(F)cc1)C(C)C	.	/	/	/	/	/
Cc1ccc(O)c(/C=N/NC(=O)Cc2ccc(Cl)cc2)c1	.	.	.	.	.	.
COc1ccc(NC(=O)Nc2ccccc2C(=O)N2CCCC2)cc1OC	.	/	/	/	/	/
CC(C)(C)OC(=O)NCCCC1=CC2=CC(=O)C(C)(OC(=O)c3ccc(Cl)nc3)C(=O)C2=CO1 (stereo not drawn)	/	/	/	40	/	/
CCC(Sc1nc(-c2cccc(OC)c2)c(C#N)c(=O)[nH]1)C(=O)Nc1nnc(C(C)C)s1 (stereo not drawn)	.	.	.	.	.	35
NNc1nc(C(F)(F)F)nc2ccccc12	.	.	.	.	.	.
Cc1ccc(C(=O)NCCCc2ccccc2)c(Cl)c1	.	.	.	.	.	.
CCN(CC)c1ccc(/C=C/c2cc(-c3ccccc3)c3ccccc3n2)cc1	.	.	.	25	.	.
CCC(=O)OC1(C)C(=O)C=C2C=C(CCCCNC(=O)OC(C)(C)C)OC=C2C1=O (stereo not drawn)	/	/	/	30	/	/
Cc1cc(C(=O)COC(=O)/C=C/c2cccc(F)c2)c(C)n1C	.	.	.	.	.	.
Cc1cccc(OCCC(=O)OCC(=O)Nc2c(C)nn(-c3ccccc3)c2C)c1	.	.	.	29	.	.
CC(CS(=O)(=O)c1ccc2c(c1)NC(=O)CS2)C(=O)N1CCN(c2cccc(Cl)c2)CC1 (stereo not drawn)	.	.	.	25	.	.
N[C@H](C(=O)N[C@@H](Cc1ccccc1)C(=O)N1CCC2CCN(S(=O)(=O)c3ccccc3)CC21)c1ccccc1 (stereo partly drawn)	.	/	/	/	/	/
COC(=O)CCCC1=CC2=CC(=O)C(C)(O)C(=O)C2=CO1 (stereo not drawn)	/	/	/	.	/	/
C[C@@H]1C=C(C(=O)NCc2nc3ccccc3[nH]2)O[C@H](OCc2ccc(CO)cc2)C1	.	.	.	.	.	.
Cc1ccc(S(=O)(=O)CCC(=O)OCC(=O)N2c3ccccc3NC(=O)C2(C)C)cc1	.	.	.	.	.	30
C[C@@H]1[C@H](c2ccccc2)OC(O)([C@H](Cc2ccccc2)NC(=O)OC(C)(C)C)CN1C (stereo partly drawn)	.	/	/	/	/	/
CCOc1cc(/C=C/C(=O)OCC(=O)NCc2ccco2)cc(Cl)c1OC	.	.	.	.	.	.
CCCCCC1CC(/C(C)=N/NC(N)=O)OC1=O (stereo not drawn)	.	.	.	.	.	.
COc1ccc(CCC(=O)Nc2nccs2)cc1OC	.	.	.	.	.	.
COc1ccc(NS(=O)(=O)c2cccc(NC(=O)c3ccccn3)c2)cc1	.	.	.	26	.	.
Cc1[nH]n(-c2ccccc2)c(=O)c1C(C[N+](=O)[O-])c1ccc(Br)cc1 (stereo not drawn)	.	.	.	.	.	35
Cc1ccc(Nc2cc(C)nn2-c2nc(C)cc(=O)[nH]2)cc1	/	.	.	30	50	.
Cc1ccccc1NS(=O)(=O)c1ccc(NC(=O)c2nc3ncccn3n2)cc1	.	.	.	29	.	.
COC(=O)c1cc(C)nc2c1C(=O)C(=O)C=C2N1CCOCC1	.	73	56	.	.	28
CC(=O)N1CCN(c2ccc(Oc3ccc([N+](=O)[O-])c(C(F)(F)F)c3)cc2)CC1	/	.	.	25	.	.
